# Compound activity: PubChem, several laboratories
# UCH37 DUB inh: inhibitors of human deubiquitinating enzyme UCH37; inhibition, % (no concentration beside the values); purified proteasome/UCH37, Ub-AMC cleavage fluorescence; 330,000 compounds, 0.33% hits; Q9Y5K5;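 active = mean inhibition over replicate wells above about 20%, limit read from the data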;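 also: 0% = compound-free wells with enzyme and 100% = wells lacking proteasome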
# Target sequence (Q9Y5K5 whole entry, looked up): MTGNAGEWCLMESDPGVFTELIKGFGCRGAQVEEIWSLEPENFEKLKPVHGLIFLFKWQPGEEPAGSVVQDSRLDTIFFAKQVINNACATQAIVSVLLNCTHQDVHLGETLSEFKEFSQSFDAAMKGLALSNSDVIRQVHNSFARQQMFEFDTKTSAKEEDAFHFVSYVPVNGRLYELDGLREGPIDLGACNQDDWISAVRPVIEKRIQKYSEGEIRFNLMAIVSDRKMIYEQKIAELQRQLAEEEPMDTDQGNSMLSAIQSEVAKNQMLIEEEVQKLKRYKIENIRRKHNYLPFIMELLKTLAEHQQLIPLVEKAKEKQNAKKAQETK
#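 Signal – fluorescence, ex 355 nm, em 460 nm · System – Proteasome-bound UCH37 · Input – 0.15 nM proteasome as dispensed · Timing – 30 min preincubation with enzyme, 25 min cleavage at room temperature · Read-out basis – percent inhibition of cleavage signal versus uninhibited and no-proteasome wells · Medium – Tris-HCl pH 7.4 with ATP-MgCl2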
# TDP2 absorb: blocks human TDP2 phosphodiesterase activity | AID 720702 | inhibition, % at 12.8 µM | recombinant TDP2, T5PNP hydrolysis, p-nitrophenol absorbance 415 nm | O95551 | 370,000 compounds, 0.34% hits;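 active = inhibition above the mean of all tested compounds plus 3 SD, set per campaign, cut at about 25% in these data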;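 also: 0% = DMSO with enzyme and 100% = buffer with substrate but no TDP2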
#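 Assay system: Recombinant human TDP2 | Quantity: 120 nM TDP2 per well | Incubation: 2 h at 37 °C | Signal: Epi absorbance | Evaluation: Percent inhibition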
# PAD4 inh: inhibitors of human PAD4; Q9UM07; recombinant PAD4, RCA probe fluorescence polarization; inhibition, % at 6.36 µM; 330,000 compounds, 0.41% hits; AID 485272;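 active = percent inhibition above a cutoff equal to the mean of all tested compounds plus 3 SD, cut at about 15% in these data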;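 also: 0% = PAD4 with RCA probe and DMSO and 100% = probe without PAD4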
# GSTO1 inh: GSTO1 inhibition, counter-screen for RBBP9 inhibitors. P78417. recombinant GSTO1, activity-based probe fluorescence polarization. inhibition, % at 5.96 µM. 300,000 compounds, 1.1% hits. AID 1974;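 active = inhibition above the campaign mean inhibition plus 3 SD, cut at about 35% in these data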;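 also: 0% = GSTO1-1 with DMSO and 100% = wells lacking GSTO1-1 enzyme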
# Target sequence (P78417 whole entry, looked up): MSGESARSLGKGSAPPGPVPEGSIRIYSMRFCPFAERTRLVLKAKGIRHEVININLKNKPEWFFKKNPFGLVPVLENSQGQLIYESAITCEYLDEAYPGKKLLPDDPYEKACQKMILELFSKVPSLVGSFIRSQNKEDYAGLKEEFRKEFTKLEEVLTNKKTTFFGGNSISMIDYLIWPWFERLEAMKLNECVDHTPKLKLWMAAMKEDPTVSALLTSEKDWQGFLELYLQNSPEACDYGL
# CTSL1 counter: counter-screen for PFM18AAP inhibitors: inhibitors of F. hepatica cathepsin L1; recombinant F. hepatica cathepsin L1, Z-Leu-Arg-MCA fluorescence; inhibition, % at 5.96 µM; 300,000 compounds, 0.49% hits; AID 1906;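 active = inhibition above the mean of all tested compounds plus 3 SD, set per screening campaign, cut at about 17% in these data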;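 also: 0% = plate median of test compound wells and 100% = 1 µM Z-Phe-Ala-diazomethylketone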
# HKDC1 inhibitor: HKDC1 (human) hexokinase inhibition; recombinant HKDC1, G6PDH/diaphorase resazurin coupled fluorescence; inhibition, % at 20 µM; 340,000 compounds, 0.16% hits;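 active = inhibition above about 35% when tested at 20 µM, limit read from the data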;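 also: plate controls were DMSO wells with enzyme for no effect and DMSO wells lacking enzyme for full effect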
#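 Assay system: recombinant HKDC1 hexokinase; detection: coupled resazurin fluorescence, excitation 525 nm, emission 613 nm; benchmarks: DMSO-plus-enzyme-mix negative control, buffer-substituted positive control; compound dosing: single 20 µM dose; schedule: 90 min at room temperature in dark; also added: glucose plus 1 mM ATP as hexokinase substrates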
# * marks the source's active call; other numbers are inactive results; / = no result shown; ! = not confirmed by another sample. Hits are enriched below; roughly 1.6% of the tested compounds scored in any of these assays.
SMILES,UCH37 DUB inh,TDP2 absorb,PAD4 inh,GSTO1 inh,CTSL1 counter,HKDC1 inhibitor
O=C(N(c1ccccc1)c1ccccc1)N(c1ccccc1)c1ccccc1,-3,-5,0,12,2,3
COC(=O)/C(C(C)=O)=C(\C=C\N(C)C)N(C)C,7,-5,0,3,0,-7
Cc1ccccc1CS(=O)(=O)c1nnc([C@H](Cc2ccccc2)NC(=O)OC(C)(C)C)o1,1,1,4,6,29*,1
Cc1ccccc1OCC(=O)NCC(=O)NN=Cc1ccc(Br)o1,0,/,/,/,/,/
CC(=NNC(=O)CC(C)C)c1c(C(F)(F)F)[nH]n(-c2nc3ccccc3s2)c1=O,4,/,/,/,/,/
CCNC(=S)N=Nc1c(O)[nH]c2ccc([N+](=O)[O-])cc12,5,11,-4,45*,6,10
COc1ccc(C(=O)COC(=O)CNC(=O)C2CCCCC2)c(OC)c1,3,-1,-3,8,35*,3
CC(C)(C)OC(=O)N[C@@H](Cc1ccccc1)c1nnc(SCC(=O)O)o1,2,5,-1,2,29*,-1
Cc1cc(C)nc(N(C#N)CC(=O)c2ccccc2)n1,5,-8,3,-14,69*,-10
COc1ccccc1C=NOC(=O)c1ccc(C)cc1,3,/,/,/,/,/
Cc1ccnn1CC(=O)NN=Cc1ccco1,1,/,/,/,/,/
O=C(CNC(=O)C1CCCCC1)OCc1cc(=O)oc2ccc3ccccc3c12,-439,-20,-5,1,29*,8
COc1ccc(NS(=O)(=O)c2ccc(O)c(C(=O)OCC(=O)NC(C)C3CC4CCC3C4)c2)cc1 (centres undefined),2,3,-2,-15,1,5
COc1cc(/C=N/NC(N)=S)ccc1OCC(=O)N1CCOCC1,/,3,3,9,18*,-8
O=C(NN=Cc1ccccn1)c1cc([N+](=O)[O-])cc([N+](=O)[O-])c1,5,/,/,/,/,/
Cn1cccc1C=Nn1c(-c2ccc(Cl)cc2)n[nH]c1=S,1,/,/,/,/,/
COc1cc(OC)cc(C2C(C#N)=C(N)Oc3n[nH]c(-c4cccnc4)c32)c1 (centres undefined),0,7,9,13,3,4
CC(=NNC(=O)CC#N)c1cc2ccccc2oc1=O,6,/,/,/,/,/
NS(=O)(=O)c1ccc(CCNC(=O)c2ccc(Cl)s2)cc1,3,-14,5,0,0,-10
COC(=O)CCCC1=CC2=CC(=O)C(C)(OC(=O)c3cccs3)C(=O)C2=CO1 (centres undefined),/,/,7,39*,-2,/
COc1ccc2nc(N3CCC(C)CC3)c(C#N)cc2c1,-28,-2,-13,10,2,13
CCCn1c(=N)n(CC(=O)c2ccc(Cl)cc2)c2ccccc21,3,6,-6,0,0,-2
CCOc1ccc(N2CC(C(=O)NN=Cc3sccc3C)CC2=O)cc1 (centres undefined),9,/,/,/,/,/
O=C1CC(CSc2ccc(Cl)cc2)=NN1,1,16,4,37*,-3,-5
CCCCCCOC(=O)Cc1c(C)nc(-c2ccccc2)[nH]c1=O,-5,5,-1,14,3,-7
SMILES,UCH37 DUB inh,TDP2 absorb,PAD4 inh,GSTO1 inh,CTSL1 counter,HKDC1 inhibitor
O=C1c2ccccc2C(=O)N1CCN1CCOCC1,1,-6,-4,-4,2,0
CCOC(=O)CC(=O)CSc1nnc2sc3ccccc3n12,4,-8,2,-1,41*,2
O=C(O)COc1ccc(Br)cc1C(c1c(C(=O)O)[nH]c2ccccc12)c1c(C(=O)O)[nH]c2ccccc12,5,/,3,55*,3,15
COc1ccc2c(c1)c(C(=O)NN=Cc1ccc(OC)c(OC)c1)c(C)n2C,0,/,/,/,/,/
Cc1nnc(NC(=O)CSc2ccc(-c3ccc(Cl)cc3)nn2)s1,2,2,0,15,4,1
O=C(CSc1ccccc1)N1CCN(c2ccc(F)cc2)CC1,2,2,1,2,17*,-6
ON=Cc1cccc[n+]1CCCCCC[n+]1ccccc1C=NO,8,/,/,/,/,/
CC(C)(C)c1ccc(Cn2nnc3c(=O)[nH]c(C4CCCN(C(=O)Cc5cccs5)C4)nc32)cc1 (centres undefined),6,-4,1,-2,2,-1
COc1cc(C=NNC(=O)c2cnn3c(C)cc(-c4ccccc4)nc23)ccc1O,6,/,/,/,/,/
Cc1ccc(NC(=S)NNC(=S)Nc2ccc(C)cc2C)cc1,/,3,3,47*,-2,-14
Cc1ccc(NC(=O)CC2S/C(=N/N=C\C=C\c3ccccc3)NC2=O)cc1Cl (centres undefined),6,/,/,/,/,/
CC1(C)CC(O)CC(C)(C)N1CC(O)COCCOc1ccc(Br)cc1 (centres undefined),1,-5,2,35*,-2,0
COc1ccc(C2SCC(=O)N2CCCN(C)C)cc1 (centres undefined),34*,-17,-1,2,-5,-2
O=[N+]([O-])c1cc(C=NO)ccc1Oc1ccc(F)cc1,4,/,/,/,/,/
Cc1ccc(N(CC(=O)NN=Cc2ccc(OC3CSC3)cc2)S(=O)(=O)c2ccccc2)cc1,2,/,/,/,/,/
CCN1CCN(c2nc3ccccc3nc2C(C#N)S(=O)(=O)c2ccc(C)cc2)CC1 (centres undefined),-4,3,-5,0,-1,1
CCOC(=O)COc1ccccc1C=NNc1nnc2c3ccccc3n(C)c2n1,2,/,/,/,/,/
C#CCOCCOCCOCCNc1nc(N2CCN(C(=O)C([C@@H](C)CC)n3cc(C(N)COC(=O)C(F)(F)F)nn3)CC2)nc(N2CCN(C(=O)[C@H](CCCCN)n3cc(C(N)[C@H](C)CC)nn3)CC2)n1 (some centres undefined),-1,/,-1,17,31*,6
Cc1nnc(NC(=O)CSc2nc3ccccc3o2)s1,2,8,3,37*,-2,-9
CC(=O)NN1C(=O)/C(=C\c2ccccc2)SC1=S,/,14,-7,4,1,6
